Apaf1 inhib: inhibitors of human Apaf-1 apoptosome, primary screen, biochemical, DEVD-Rh110 fluorescence, uHTS. reconstituted apoptosome caspase-3 activity. inhibition, % at 20 µM. hit rate 0.71% among 330,000. AID 489030, 2010; active = inhibition of at least 40% at 20 µM;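 also: plate controls were DMSO wells for no effect and DEVD-CHO caspase inhibitor wells for full effect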
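Material: reconstituted apoptosome with Apaf-1, cytochrome c, caspase-9, procaspase-3, dATP. Technique: Rh110 fluorescence intensity. Buffer or medium: pH 7.5 Hepes buffer with CHAPS, BSA, DTT. Times: 30 min plus 50 min, RT.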
UBC13 polyUb: UBC13 polyubiquitin chain formation inhibitors, primary screen, biochemical, TR-FRET, uHTS; AID 485273, 2010; hit rate 0.47% among 330,000; inhibition, % at 20 µM; Ubiquitin-conjugating enzyme E2 N (Homo sapiens), P61088; in the data active = inhibition above about 45%, passing the limit was not always enough
Target sequence (P61088 whole entry, looked up): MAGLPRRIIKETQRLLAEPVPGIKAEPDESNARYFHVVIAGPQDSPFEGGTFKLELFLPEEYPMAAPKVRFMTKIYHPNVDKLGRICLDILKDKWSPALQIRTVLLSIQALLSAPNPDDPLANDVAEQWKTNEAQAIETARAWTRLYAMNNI
ZTA DNA inh: counter-screen for EBNA-1 inhibitors: inhibitors of Epstein-Barr virus ZTA | P03206 | hit rate 0.15% among 320,000 | ZTA-DNA binding, fluorescence polarization | inhibition, % at 11 µM; in the data active = inhibition above about 33%
Target sequence (P03206 whole entry, looked up): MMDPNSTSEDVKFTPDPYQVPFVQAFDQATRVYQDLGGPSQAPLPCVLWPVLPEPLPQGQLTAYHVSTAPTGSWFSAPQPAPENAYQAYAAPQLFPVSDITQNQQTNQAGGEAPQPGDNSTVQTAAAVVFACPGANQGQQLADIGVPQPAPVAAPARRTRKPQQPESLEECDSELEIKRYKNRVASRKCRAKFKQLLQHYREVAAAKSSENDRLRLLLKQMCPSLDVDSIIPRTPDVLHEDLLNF
PREPL inh: PREPL enzyme inhibitors, primary screen, biochemical, fluorescence polarization; Prolyl endopeptidase-like (Homo sapiens), Q4J6C6; recombinant PREPL, fluorescence polarization activity-based probe; inhibition, % at 5.96 µM; hit rate 0.68% among 320,000; AID 2751, 2010; in the data active = inhibition above about 43%;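 also: 0% = enzyme with DMSO and 100% = wells lacking enzyme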
EBNA-1 inhibitor: EBNA-1 DNA-binding inhibitors, primary screen, biochemical, fluorescence polarization. inhibition, % at 14.8 µM. hit rate 0.34% among 300,000. AID 1950, 2009; in the data active = inhibition above about 28%
Apaf-1 inh conf2: Apaf-1 inhibitors, single-dose retest, confirmation, biochemical, fluorescence, DEVD-Rh110, 20 µM; shares compounds with Apaf1 inhib; reconstituted apoptosome, caspase-3 DEVD-Rh110 fluorescence; inhibition, % at 20 µM; hit rate 25% among 1,800;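 active = mean inhibition of at least 40% at 20 µM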;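 also: plate controls were DMSO wells for no effect and DEVD-CHO caspase inhibitor control wells for full effect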
Rh110 interf inh: Rh110 fluorescence interference by putative Apaf-1 inhibitors, confirmation, artefact control for Apaf-1 inhibitor project, biochemical, 20 µM; shares compounds with Apaf1 inhib; quenched caspase reaction; activation (fluorescence interference), % at 20 µM; 1,800 tested, under 10 active; AID 504615, 2011;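 active = signal rise of 40% or more at 20 µM, treated as a fluorescence artifact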
Fluor interf inh: fluorescence interference of Apaf-1 inhibitor hits, dose response, artefact control for Apaf-1 inhibitor project. shares compounds with Apaf1 inhib. fluorescence interference counterscreen, Apaf-1 assay format. IC50, µM. 460 tested, under 10 active. AID 588538, 2011; call rule not given here
An asterisk follows results filed as active; . = not tested or not shown. Only some compounds are listed: those with a hit (about 1.7% of all), similar ones and a draw of the others.

SMILES	Apaf1 inhib	UBC13 polyUb	ZTA DNA inh	PREPL inh	EBNA-1 inhibitor	Apaf-1 inh conf2	Rh110 interf inh	others
CC(C)=CCC/C(C)=C/CNC(=O)C[C@H]1C[C@H](C(=O)N2CCOCC2)[C@@]2(C)c3[nH]c4cc(-c5ccco5)ccc4c3CCN2C1=O	44.4*	.	.	.	.	17.4	3.0
CCOC(=O)C1=C(Nc2ccccc2)CC(C)(O)C(C(=O)OCC)C1c1ccccc1 (stereo not given)	30.0	10.2	0.4	2.2	8.0	.	.
CC1=NN(c2cccc(Cl)c2)C(=O)C1	74.8*	-12.8	-0.8	4.0	-1.5	21.0	6.0
c1csc(Cc2nn3c(-c4n[nH]c5c4CCC5)nnc3s2)c1	40.8*	-7.8	-20.0	4.1	-13.8	33.6	7.1
CCc1ccc(C(C)NC(=O)c2ccc(F)cc2)cc1 (stereo not given)	-0.9	4.8	-10.2	-10.4	-7.6	.	.
CC(=O)N1CCc2c(sc(NC(=O)Cc3ccc(F)cc3)c2C(N)=O)C1	-14.8	-8.5	3.4	3.0	-1.7	.	.
CC1=NN(c2ccc(C(=O)O)c(N)c2)C(=O)C1	62.1*	-42.1	12.6	10.6	10.6	6.8	-2.4
CCOc1ccc(CC(=O)Nc2nccs2)cc1OCC	-2.8	-6.0	-29.9	-5.2	-4.6	.	.
C=CCNc1nc(C(=O)OCC(=O)c2ccc(OC)cc2OC)cs1	8.9	0.4	-1.9	-6.8	-1.5	.	.
COc1ccc(OC)c(/C=C2\SC(=S)N(NS(=O)(=O)c3ccccc3)C2=O)c1	14.3	-23.6	-3.3	-7.8	-1.9	.	.
CN1CCN(c2ccc(NC(=O)COc3ccccc3)cc2Cl)CC1	49.5*	2.6	.	.	.	15.1	6.3
Cc1cc2c(n1-c1ccc(Br)cc1)CC(C)(C)CC2=O	12.8	-3.6	8.7	9.0	-0.1	.	.
CCN1CCN(Cc2ccc(NC(=O)c3cc(NC(=O)C4=NN(c5ccccc5)C(=O)C4)cc(OC)c3)cc2C(F)(F)F)CC1	50.6*	0.3	-4.5	-7.3	-10.2	20.6	11.6
Cc1ccc(C(=O)Nc2nnn(C)n2)cc1	23.9	1.2	-11.1	1.2	-2.6	.	.
CC1(C)CN(c2ccc(N3CC(C)(C)C3=O)cc2)C1=O	-9.0	2.4	9.0	2.0	4.0	.	.
O=C(N/N=C/c1ccc(OCC(=O)N2CCOCC2)cc1)c1ccccc1Cl	-1.6	-6.0	3.8	23.6	-1.1	.	.
Fc1ccc(-[n+]2nc(Nc3ccccc3)sc2-c2c3ccccc3cc3ccccc23)cc1	42.5*	-8.5	-14.8	12.5	-2.5	14.7	4.4
c1ccc2c(c1)CCN(c1ncnc3nc[nH]c13)C2	-1.3	19.8	-7.0	-5.8	2.1	.	.
Cc1ccccc1N(CC(=O)N1CCN(c2ccccc2)CC1)S(C)(=O)=O	5.0	5.3	5.2	-4.5	11.6	.	.
C=CCn1c(SCC(=O)NCCc2ccccc2)nnc1C1CC1	42.4*	7.0	-7.2	2.5	-4.1	31.2	7.1
COc1cc(OC)c2c(-c3ccccc3)cc(=O)oc2c1C(CCN1CCOCC1)c1ccc2c(c1)OCO2 (stereo not given)	42.1*	.	.	.	.	9.1	-2.3
Cc1ccc(S(=O)(=O)[N-]c2nc3ccccc3nc2-n2cc[n+](CCC(C)C)c2)cc1	-0.9	6.4	1.1	-13.4	-0.1	.	.
Clc1ccc(-c2cn3nc4c(nc3n2)CCCC4)cc1	65.3*	-14.5	-7.4	12.0	-3.3	53.0*	7.1	Fluor interf inh=>100
COCCCNC(=O)c1ccc2c3c(onc13)-c1ccccc1C2=O	80.0*	-299.7	0.4	1.4	-1.6	74.1*	8.8	Fluor interf inh=>100
Cc1cc(C)c(S(=O)(=O)NCc2ccc3c(c2)cc(C)n3C)c(C)c1	44.0*	6.0	4.4	-16.9	10.7	3.1	-1.4
SMILES	Apaf1 inhib	UBC13 polyUb	ZTA DNA inh	PREPL inh	EBNA-1 inhibitor	Apaf-1 inh conf2	Rh110 interf inh	others
CCN1CCN(Cc2ccc(NC(=O)c3ccc(C)c(NC(=O)c4csc(-c5ccncc5)n4)c3)cc2C(F)(F)F)CC1	58.5*	24.4	15.7	3.3	6.8	28.4	1.0
CC(=O)Nc1ccc(S(=O)(=O)NCc2ccc3c(c2)cc(C)n3C)cc1	51.2*	18.6	-5.7	19.6	-0.6	3.8	2.5
O=C(CS(=O)c1cccc(C(F)(F)F)c1)Nc1ccccc1Cl (stereo not given)	-7.6	3.6	-10.0	-6.7	-0.3	.	.
COc1cc(C2C(C(=O)c3ccc(C)o3)=C(O)C(=O)N2CCCn2ccnc2)cc(OC)c1OC (stereo not given)	12.4	-44.8	-0.5	4.9	-2.9	.	.
CC(C)c1ccc(NC(=O)C2CCCCC2C(=O)O)cc1 (stereo not given)	-0.7	6.6	4.1	-6.1	4.2	.	.
COC(=O)c1ccccc1NC1=C/C(=N\S(=O)(=O)c2cccs2)c2ccccc2C1=O	91.9*	-66.5	0.6	24.5	2.5	94.1*	13.9	Fluor interf inh=>100
Cc1csc(CN(C)C(=O)C2CCC(=O)N(CCCc3ccccc3)C2)n1 (stereo not given)	2.7	-6.0	-5.8	3.7	5.7	.	.
O=c1c(-c2c(O)cc(O)c3c(=O)cc(-c4ccc(O)cc4)oc23)c(-c2ccc(O)cc2)oc2cc(O)cc(O)c12	-18.5	-12.0	9.0	1.1	10.0	.	.
Cc1[nH]c2ccccc2c1/C=N/Nc1nc2ccccc2[nH]1	40.0	-3.6	8.1	53.0*	-14.9	18.1	9.1
CC(=O)Nc1ccc(S(=O)(=O)/N=C2\C(=O)c3ccccc3C([O-])=C2n2cc[n+](-c3ccccn3)c2)cc1	84.2*	-103.3	-4.6	13.7	-3.1	75.6*	2.8	Fluor interf inh=>100
COc1cccc(C(=O)c2c[nH]c(C(=O)NCc3cccs3)c2)c1	2.8	4.4	-10.3	-0.6	-5.7	.	.
Cc1cc(N(CCO)CCO)ccc1N=Nc1cc(F)ccc1F	40.4*	-347.7	14.5	13.9	12.6	21.7	14.5
O=C(NCC1COc2ccccc2O1)c1ccc(-n2cncn2)c([N+](=O)[O-])c1 (stereo not given)	7.2	-5.6	7.3	10.2	-5.0	.	.
CCOC(=O)c1nn(-c2ccccc2C)c(=O)c2c(N)scc12	46.7*	0.9	5.9	4.3	9.8	12.4	-14.8
Cc1nc(-c2ccc(F)cc2)c(CC(=O)N2CCN(S(=O)(=O)c3ccccc3Br)CC2)s1	40.0	8.4	-4.0	5.0	-4.1	39.7	-5.2
O=C1C(NS(=O)(=O)c2cccs2)=C(N2CCN(c3cccc(C(F)(F)F)c3)CC2)C(=O)c2ccccc21	47.5*	-57.8	0.4	39.9	-2.1	25.7	10.1

From PubChem
